Laboratory results: publication PMC3787871 (Bioorganic & medicinal chemistry letters, 2008)
“Also recorded” adds a separate entry of the source. Each block holds one compound with its values, some of them ahead of it.

Experiments:
mGluR4 [1] = molecular target: T1, mGluR4 (Homo sapiens, UniProt Q14833); assay: Potentiation of an EC20 of glutamate in human mGluR4/Gqi5 CHO cells; format: cell-based; conditions: for loss in potency relative to 6: mGluR4 PAM EC50 versus re-synthesized 6; for mGluR4 PAM activity (in words): potentiation of EC20 glutamate, mGluR4/Gqi5 CHO cells
mGluRs = assay: Selectivity screen across the mGluRs; format: cell-based
mGluR4 [2] = molecular target: T1, mGluR4; assay: Receptor activation in mGluR4/Gqi5 CHO cells in the absence of glutamate; format: cell-based; conditions: no EC20 glutamate added
mGluR1 [3] = molecular target: T2, mGluR1 (Homo sapiens, UniProt Q13255); assay: EC20 activation assay, mGluR1; format: cell-based; conditions: at 30 μM
mGluR8 = mGluR8 (Homo sapiens, UniProt O00222); assay: EC20 activation assay, mGluR8; format: cell-based; conditions: at 30 μM
mGluR1 [4] = molecular target: T2, mGluR1; assay: mGluR1 antagonist activity; format: cell-based
mGluR4 [5] = conditions: cited from earlier work; for EC50: mGluR4 PAM
[6] = system: preclinical Parkinson's disease models; conditions: cited from earlier work
mGluR4 [7] = conditions: cited from earlier work
mGluR1 [8] = molecular target: T2, mGluR1; conditions: cited from earlier work
mGluR4 [9] = molecular target: T1, mGluR4; format: cell-based; conditions: at 30 μM compound
Summary of the method: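 Human mGluR4 co-expressed with chimeric Gqi5 in CHO cells. Glutamate concentration–response curves run with and without 30 μM test compound; fold shift taken as the leftward displacement of the glutamate curve. Responses expressed as % of maximal glutamate response. Average of at least three independent determinations, each in triplicate.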

T2 sequence (Q13255 19-1194): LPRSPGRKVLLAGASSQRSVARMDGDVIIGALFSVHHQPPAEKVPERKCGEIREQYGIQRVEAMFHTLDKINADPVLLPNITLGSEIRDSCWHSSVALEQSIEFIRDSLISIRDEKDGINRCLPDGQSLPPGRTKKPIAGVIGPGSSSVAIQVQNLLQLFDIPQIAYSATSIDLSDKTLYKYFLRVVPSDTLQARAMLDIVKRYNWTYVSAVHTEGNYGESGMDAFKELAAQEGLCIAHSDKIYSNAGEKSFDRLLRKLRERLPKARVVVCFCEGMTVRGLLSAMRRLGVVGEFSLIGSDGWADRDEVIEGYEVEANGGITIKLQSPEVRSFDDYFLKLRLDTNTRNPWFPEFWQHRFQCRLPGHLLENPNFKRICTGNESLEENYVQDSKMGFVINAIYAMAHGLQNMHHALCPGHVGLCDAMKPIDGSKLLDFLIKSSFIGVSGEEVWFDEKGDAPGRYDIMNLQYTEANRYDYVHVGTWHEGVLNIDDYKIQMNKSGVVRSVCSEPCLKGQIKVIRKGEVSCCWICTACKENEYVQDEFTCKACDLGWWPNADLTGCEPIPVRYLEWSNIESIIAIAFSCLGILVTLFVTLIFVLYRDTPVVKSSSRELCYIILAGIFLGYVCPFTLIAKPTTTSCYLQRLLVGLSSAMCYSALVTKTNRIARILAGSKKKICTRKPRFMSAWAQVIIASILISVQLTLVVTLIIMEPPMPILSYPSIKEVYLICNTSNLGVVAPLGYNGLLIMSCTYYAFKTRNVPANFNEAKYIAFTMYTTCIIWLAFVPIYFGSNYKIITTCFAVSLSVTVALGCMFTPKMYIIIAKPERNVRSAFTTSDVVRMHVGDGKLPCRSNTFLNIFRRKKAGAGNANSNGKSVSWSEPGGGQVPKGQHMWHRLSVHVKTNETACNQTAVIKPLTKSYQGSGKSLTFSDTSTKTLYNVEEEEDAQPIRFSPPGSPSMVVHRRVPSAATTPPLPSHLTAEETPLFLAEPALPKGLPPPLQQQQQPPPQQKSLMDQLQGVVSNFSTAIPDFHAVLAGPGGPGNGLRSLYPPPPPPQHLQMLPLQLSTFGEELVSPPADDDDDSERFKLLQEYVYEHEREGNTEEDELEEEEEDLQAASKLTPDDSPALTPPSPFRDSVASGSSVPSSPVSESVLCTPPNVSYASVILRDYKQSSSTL
T1 sequence (Q14833 33-912): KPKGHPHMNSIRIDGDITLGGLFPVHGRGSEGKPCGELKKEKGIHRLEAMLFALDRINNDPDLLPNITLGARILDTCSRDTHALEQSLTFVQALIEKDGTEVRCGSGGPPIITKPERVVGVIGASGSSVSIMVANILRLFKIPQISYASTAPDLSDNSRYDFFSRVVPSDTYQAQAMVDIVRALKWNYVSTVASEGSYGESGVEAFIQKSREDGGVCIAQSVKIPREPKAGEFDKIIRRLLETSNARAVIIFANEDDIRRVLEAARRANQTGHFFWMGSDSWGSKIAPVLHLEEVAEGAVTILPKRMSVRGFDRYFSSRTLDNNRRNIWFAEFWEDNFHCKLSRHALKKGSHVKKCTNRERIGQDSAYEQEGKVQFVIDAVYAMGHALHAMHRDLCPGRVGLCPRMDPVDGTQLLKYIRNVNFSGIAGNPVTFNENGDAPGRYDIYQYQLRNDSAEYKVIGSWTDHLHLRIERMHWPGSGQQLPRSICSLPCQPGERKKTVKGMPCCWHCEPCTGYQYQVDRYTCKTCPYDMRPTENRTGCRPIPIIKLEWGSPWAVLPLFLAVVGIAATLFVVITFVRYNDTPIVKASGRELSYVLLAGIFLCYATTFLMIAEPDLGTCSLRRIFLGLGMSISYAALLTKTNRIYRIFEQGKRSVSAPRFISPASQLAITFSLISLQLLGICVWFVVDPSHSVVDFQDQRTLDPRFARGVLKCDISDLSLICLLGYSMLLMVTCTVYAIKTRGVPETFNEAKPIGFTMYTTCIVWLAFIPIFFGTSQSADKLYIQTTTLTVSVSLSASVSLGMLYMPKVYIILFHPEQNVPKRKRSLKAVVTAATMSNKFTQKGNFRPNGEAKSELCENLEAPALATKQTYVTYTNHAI
Chain of mGluR8 (O00222 34-908, species assumed): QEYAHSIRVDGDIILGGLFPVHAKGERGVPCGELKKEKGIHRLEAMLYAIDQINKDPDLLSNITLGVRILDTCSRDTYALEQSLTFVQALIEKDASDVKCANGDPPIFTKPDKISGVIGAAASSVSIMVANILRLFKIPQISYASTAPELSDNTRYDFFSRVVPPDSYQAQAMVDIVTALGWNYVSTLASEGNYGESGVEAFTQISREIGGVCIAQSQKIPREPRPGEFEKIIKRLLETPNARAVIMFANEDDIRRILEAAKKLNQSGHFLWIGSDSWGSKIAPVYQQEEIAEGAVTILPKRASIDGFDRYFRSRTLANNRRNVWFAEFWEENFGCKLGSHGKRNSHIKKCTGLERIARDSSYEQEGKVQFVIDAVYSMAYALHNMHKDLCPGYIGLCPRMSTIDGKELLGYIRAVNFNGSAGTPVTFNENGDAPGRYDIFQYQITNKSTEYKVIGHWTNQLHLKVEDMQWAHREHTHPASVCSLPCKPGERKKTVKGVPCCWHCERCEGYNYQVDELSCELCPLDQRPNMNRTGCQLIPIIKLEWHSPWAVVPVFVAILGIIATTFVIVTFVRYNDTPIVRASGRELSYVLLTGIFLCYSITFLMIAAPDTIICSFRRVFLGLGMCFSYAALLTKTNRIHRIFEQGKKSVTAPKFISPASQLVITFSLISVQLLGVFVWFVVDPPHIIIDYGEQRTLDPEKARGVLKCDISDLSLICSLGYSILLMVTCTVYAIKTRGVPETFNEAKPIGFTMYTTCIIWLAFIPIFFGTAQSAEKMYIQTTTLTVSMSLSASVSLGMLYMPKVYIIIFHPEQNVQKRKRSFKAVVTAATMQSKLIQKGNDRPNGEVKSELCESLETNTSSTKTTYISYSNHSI

loss in potency relative to 6 (mGluR4 [1]): > 6 fold
Compound: Cc1nc2ccccc2nc1N/N=C/c1ccccc1O [Compound 12b]

EC50 (mGluR4 [1]): 650 nM
mGluR4 PAM activity (in words) (mGluR4 [1]): Concentration-dependent potentiation
activation of mGluR1 (mGluR1 [3]): moderate activation
activation of mGluR8 (mGluR8): moderate activation
Compound: Cc1nc2ccccc2nc1N/N=C/c1ccc(O)cc1 [Compound 6, (E)-4-((2-(3-methylquinoxalin-2-yl)hydrazono)methyl) phenol]
antagonism of mGluRs (mGluRs; EC80 assay): not an antagonist of any mGluR
selectivity across the mGluRs (mGluRs; activation (EC20 glutamate potentiation) and inhibition (depression of EC80) assays): highly selective for mGluR4
effect on mGluR4 in the absence of glutamate (mGluR4 [2]): no effect; also recorded: do not elicit receptor activation
mGluR1 antagonist activity (mGluR1 [4]): devoid of mGluR1 antagonist activity; also recorded: did not exhibit mGluR1 antagonist activity

mGluR4 PAM activity (in words) (mGluR4 [1]): afforded mGluR4 PAM activity
Compound: Cc1nc2ccccc2nc1N/N=C/c1ccc(F)cc1 [Compound 12c]

mGluR4 PAM activity (in words) (mGluR4 [1]): afforded mGluR4 PAM activity
Compound: Cc1nc2ccccc2nc1N/N=C/c1ccccc1 [Compound 12d]

Compound: O=C(O)[C@H]1CCCC[C@H]1C(=O)Nc1cc(Cl)cc(Cl)c1 [Compound 5]
EC50 (mGluR4 [5]): 750 nM
efficacy in preclinical Parkinson's disease models [6]: displayed efficacy in preclinical Parkinson’s disease models
allosteric agonist activity (mGluR4 [7]): significant allosteric agonist activity

Compound: O=C(Nc1ccccc1)[C@]12C[C@H]1/C(=N\O)c1ccccc1O2 [PHCCC, N-phenyl-7-(hydroxyimino) cyclopropa(b)chromen-1a-carboxamide]
mGluR1 antagonist activity (in words) (mGluR1 [8]): significant mGluR1 antagonist activity

Compound: Cc1ccc(-n2ncc3c(N4CCCC(C)C4)ncnc32)c(C)c1 (stereo not shown) [Compound 4]
fold shift of the glutamate response (mGluR4 [5]): 11.8 fold
EC50 (mGluR4 [5]): 5000 nM
mGluR1 antagonist activity (in words) (mGluR1 [8]): significant mGluR1 antagonist activity
IC50 (mGluR1 [8]; read-out: IC50 (full antagonist of mGluR1)): 2600 nM

EC50 (mGluR4 [1]): 1800 nM
fold shift of the glutamate response curve (leftward) (mGluR4 [9]): 2.7 fold
Compound: Cc1ccc(N2C(=O)c3ccccc3NC2C(C)c2ccccc2)cc1 (stereo not shown) [Compound 7]

loss in potency relative to 6 (mGluR4 [1]): > 3 fold
Compound: Cc1nc2ccccc2nc1N/N=C/c1cccc(O)c1 [Compound 12a]
